ChEMBL document CHEMBL4138225, “Development of novel anti-filarial agents using carbamo(dithioperoxo)thioate derivatives” (Eur J Med Chem, 2018)
Values after ≈ are worked out from the molar mass of the structure shown. Active and inactive are the calls of the source. The rule behind the calls is not given here.

Experiments:
Setaria cervi [1] = assay: Antifilarial activity against Setaria cervi microfilariae assessed as reduction in worm movement measured every 6 hrs up to 24 hrs by microscopy; type: functional, organism-based
Procedure, shortened: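 About 1×10^5 S. cervi mf per well in RPMI-1640 with 10% FBS at 5% CO2, given a dose series. Motility checked by microscope every 6 h up to 24 h and scored 4 (highly motile) down to 0 (dead). IC50 and MIC calculated from scores; three experiments in triplicate, mean ± SE.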

Setaria cervi [2] = assay: Antifilarial activity against Setaria cervi microfilariae after 24 hrs by MTT assay; type: functional
Procedure, shortened: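 Bovine S. cervi microfilariae incubated with compounds (DMSO-dissolved) in RPMI-1640 + 10% FBS, 5% CO2, 24 h. Worms washed in PBS; ~1×10^3 suspended in 0.3 ml MTT 0.25 mg/ml, 37 °C 2 h in dark. Formazan dissolved in DMSO, absorbance at 595 nm. Percent inhibition computed; LC50 fitted; ≥4 repeats, mean ± SE.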

Setaria cervi [3] = assay: Antifilarial activity against Setaria cervi microfilaria forms after 24 hrs by MTT assay; type: functional, organism-based
Procedure, shortened: (§1)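 S. cervi mf or adults cultured in RPMI-1640 with 10% FBS, 5% CO2, 24 h with compounds dissolved in DMSO. Worms washed in PBS, ~1×10^3 put in 0.25 mg/ml MTT for 2 h at 37 °C in the dark. Formazan dissolved in DMSO, A595. Percent inhibition computed, LC50 fitted; at least four repeats, mean ± SE.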

Setaria cervi [4] = assay: Induction of chromatin condensation in Setaria cervi microfilariae by Hoechst 33342 staining-based […] microscopic analysis; type: functional, organism-based
Procedure, shortened: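 Treated mf washed in PBS (pH 7.2), fixed in paraformaldehyde and stained 5 min with 1 mg/mL Hoechst 33342. Mounted on poly-L-lysine slides and imaged by fluorescence microscopy at […].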

Setaria cervi [5] = assay: Antifilarial activity against Setaria cervi adult after 24 hrs by MTT assay; type: functional, organism-based; procedure, shortened: as §1
Setaria cervi [6] = assay: Antifilarial activity against Setaria cervi oocytes after 24 hrs by MTT assay; type: functional, organism-based
Setaria cervi [7] = assay: Antifilarial activity against Setaria cervi microfilariae after 3 hrs
Setaria cervi [8] = assay: Antifilarial activity against Setaria cervi microfilariae after 3 hrs by trypan blue exclusion assay; type: functional, organism-based
Procedure, shortened: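 After treatment, the culture was mixed and 100 μL holding parasites moved into fresh medium and put back in the CO2 incubator. Viability read by trypan blue staining, dead worms blue. Viability % = live / total microfilariae.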

Setaria cervi [9] = assay: Antifilarial activity against Setaria cervi adult after 3 hrs by trypan blue exclusion assay; type: functional, organism-based
Setaria cervi [10] = assay: Induction of reactive oxygen species generation in Setaria cervi microfilariae at 1 to 10 uM by NBT assay; type: functional, organism-based
Procedure, shortened: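 Treated mf or adults pelleted at 7500 rpm, washed in PBS (50 mM, pH 7.0), then incubated in 2% NBT for 2 h at 37 °C. Washed in PBS and methanol, formazan dissolved in 2M KOH/DMSO for 10–15 min at room temperature, absorbance read at 620 nm.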

WI-38 = assay: Cytotoxicity against human WI38 cells after 24 hrs by MTT assay; type: cell-based; details: WI-38, 24 h
Procedure, shortened: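 WI-38 normal human lung fibroblasts, 2.0×10^4 per well, grown 24 h, then treated 24 h at 0–50 µg/mL. MTT 0.5 mg/mL added in phenol red-free RPMI with 5% FBS, 4 h at 37 °C, 5% CO2. Formazan dissolved in DMSO, A570.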

[11] = Selectivity ratio of IC50 for human WI38 cells to IC50 for Setaria cervi microfilariae; type: toxicity; details: read-out: Ratio IC50

Row | Compound | IC50 (Setaria cervi [1]) | MIC (Setaria cervi [1]) | LC50 (Setaria cervi [2]) | Activity (Setaria cervi [3]) | Activity (Setaria cervi [4]) | Activity (Setaria cervi [5]) | Activity (Setaria cervi [6]) | IC50 (Setaria cervi [7]) | Activity (Setaria cervi [2]) | Activity (Setaria cervi [8]) | Activity (Setaria cervi [9]) | Activity (Setaria cervi [10]) | IC50 (WI-38) | selectivity ratio [11]
1 | S=C(SSc1ncccn1)N1CCc2ccccc2C1 | 31.1 µg/mL (≈ 97.3 µM) | 10.4 µg/mL (≈ 32.4 µM) | 124 µg/mL (≈ 389 µM) |  |  |  |  |  |  |  |  |  |  | 
2 | S=C(SSc1ncccn1)N1CCC(Cc2ccccc2)CC1 | 59.9 µg/mL (≈ 166 µM) | 20 µg/mL (≈ 55.2 µM) | 240 µg/mL (≈ 663 µM) |  |  |  |  |  |  |  |  |  |  | 
3 | S=C(SSc1ccccn1)N1CCC(Cc2ccccc2)CC1 | 59.1 µg/mL (≈ 164 µM) | 19.7 µg/mL (≈ 54.7 µM) | 237 µg/mL (≈ 656 µM) |  |  |  |  |  |  |  |  |  |  | 
4 | COc1ccc(SSC(=S)N2CCc3ccccc3C2)cc1 | 31.4 µg/mL (≈ 90.4 µM) | 10.5 µg/mL (≈ 30.1 µM) | 126 µg/mL (≈ 361 µM) |  |  |  |  |  |  |  |  |  |  | 
5 | Cc1ccc(SSC(=S)N2CCCC2)cc1 | 23.6 µg/mL (≈ 87.5 µM) | 7.86 µg/mL (≈ 29.2 µM) | 94.3 µg/mL (≈ 350 µM) |  |  |  |  |  |  |  |  |  |  | 
6 | S=C(SSc1ncccn1)N1CCOCC1 | 5.5 µg/mL (≈ 20.1 µM) | 0.97 µg/mL (≈ 3.55 µM) | 6.17 µg/mL (≈ 22.6 µM) | Active | Active | Dose-dependent effect | Active | 5.5 µg/mL (≈ 20.1 µM) | Dose-dependent effect | Dose-dependent effect | Dose-dependent effect |  |  | 
7 | S=C(SSc1cccc2ccccc12)N1CCC(Cc2ccccc2)CC1 | 60.7 µg/mL (≈ 148 µM) | 20.2 µg/mL (≈ 49.4 µM) | 243 µg/mL (≈ 593 µM) |  |  |  |  |  |  |  |  |  |  | 
8 | S=C(SSc1cccc2ccccc12)N1CCCCC1 | 2.15 µg/mL (≈ 6.73 µM) | 0.583 µg/mL (≈ 1.82 µM) | 6.49 µg/mL (≈ 20.3 µM) | Active | Active | Dose-dependent effect | Active | 2.15 µg/mL (≈ 6.73 µM) | Dose-dependent effect | Dose-dependent effect | Dose-dependent effect | Active |  | 
9 | S=C(SSc1ncccn1)N1CCCCC1 | 4.75 µg/mL (≈ 17.5 µM) | 2.39 µg/mL (≈ 8.81 µM) | 5.1 µg/mL (≈ 18.8 µM) | Active | Active | Dose-dependent effect | Active | 4.75 µg/mL (≈ 17.5 µM) | Dose-dependent effect | Dose-dependent effect | Dose-dependent effect | Active | 10.6 µg/mL (≈ 39.1 µM) | 5
10 | COc1ccc(SSC(=S)N2CCC(Cc3ccccc3)CC2)cc1 | 62.1 µg/mL (≈ 159 µM) | 20.7 µg/mL (≈ 53.1 µM) | 248 µg/mL (≈ 638 µM) |  |  |  |  |  |  |  |  |  |  | 
11 | Cc1ccc(SSC(=S)N2CCC(Cc3ccccc3)CC2)cc1 | 19.6 µg/mL (≈ 52.6 µM) | 1.22 µg/mL (≈ 3.27 µM) | 22.5 µg/mL (≈ 60.3 µM) |  |  |  |  |  |  |  |  |  |  | 
